In one data set the test system is RAW264.7. Description: Cytotoxicity against mouse RAW264.7 cells. In kind it is cell-based.
Data set [1] addresses Toll-like receptor 4 (Homo sapiens) (UniProt O00206). Description: Inhibition of TLR4 binding to […].
Data set [2] addresses T1, Toll-like receptor 4 (Mus musculus) (UniProt Q9QUK6).
T1 sequence (whole entry): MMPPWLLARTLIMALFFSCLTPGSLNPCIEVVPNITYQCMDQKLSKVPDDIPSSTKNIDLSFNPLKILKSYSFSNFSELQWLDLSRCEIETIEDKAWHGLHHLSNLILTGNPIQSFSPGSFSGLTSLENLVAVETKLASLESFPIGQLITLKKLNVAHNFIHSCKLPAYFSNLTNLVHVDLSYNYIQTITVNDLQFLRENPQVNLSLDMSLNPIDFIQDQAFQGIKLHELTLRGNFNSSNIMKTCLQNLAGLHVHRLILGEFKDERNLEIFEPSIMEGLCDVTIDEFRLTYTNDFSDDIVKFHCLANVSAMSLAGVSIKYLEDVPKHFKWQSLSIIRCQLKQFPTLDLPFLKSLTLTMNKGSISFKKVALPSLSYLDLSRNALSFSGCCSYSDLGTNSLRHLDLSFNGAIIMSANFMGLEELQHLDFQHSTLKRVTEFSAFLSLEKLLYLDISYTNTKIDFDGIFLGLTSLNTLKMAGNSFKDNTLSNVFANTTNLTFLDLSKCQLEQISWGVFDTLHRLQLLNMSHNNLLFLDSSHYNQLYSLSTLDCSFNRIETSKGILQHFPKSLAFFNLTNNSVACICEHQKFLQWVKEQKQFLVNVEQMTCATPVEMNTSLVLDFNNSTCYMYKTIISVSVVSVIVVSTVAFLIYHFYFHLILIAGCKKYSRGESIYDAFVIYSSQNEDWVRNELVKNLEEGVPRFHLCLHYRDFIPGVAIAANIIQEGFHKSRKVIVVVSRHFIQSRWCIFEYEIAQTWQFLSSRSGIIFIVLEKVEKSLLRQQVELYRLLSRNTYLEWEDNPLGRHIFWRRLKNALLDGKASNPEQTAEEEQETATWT
Nature of the data set: Inhibition of LPS-induced TLR4 activation in mouse RAW264.7 cells at 200 nM to 200 uM. Format: cell-based. Put shortly:
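RAW264.7 mouse macrophages plated at 2×10^5 cells/ml on glass-bottom dishes 18 h before imaging. Washed with HBSS/25 mM HEPES pH 7.4, then placed in warmed conditioned Hanks imaging medium. Live-cell frames taken every 7.5 s: 5 baseline frames, vehicle or antagonist added, 20 frames, then LPS (E. coli 0111:B4) added, 20 further frames. C5a added to non-responding dishes to confirm the cells could respond.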

The target in data set [3] is T2, Toll-like receptor 7 (Mus musculus) (UniProt P58681).
T2 sequence (whole entry): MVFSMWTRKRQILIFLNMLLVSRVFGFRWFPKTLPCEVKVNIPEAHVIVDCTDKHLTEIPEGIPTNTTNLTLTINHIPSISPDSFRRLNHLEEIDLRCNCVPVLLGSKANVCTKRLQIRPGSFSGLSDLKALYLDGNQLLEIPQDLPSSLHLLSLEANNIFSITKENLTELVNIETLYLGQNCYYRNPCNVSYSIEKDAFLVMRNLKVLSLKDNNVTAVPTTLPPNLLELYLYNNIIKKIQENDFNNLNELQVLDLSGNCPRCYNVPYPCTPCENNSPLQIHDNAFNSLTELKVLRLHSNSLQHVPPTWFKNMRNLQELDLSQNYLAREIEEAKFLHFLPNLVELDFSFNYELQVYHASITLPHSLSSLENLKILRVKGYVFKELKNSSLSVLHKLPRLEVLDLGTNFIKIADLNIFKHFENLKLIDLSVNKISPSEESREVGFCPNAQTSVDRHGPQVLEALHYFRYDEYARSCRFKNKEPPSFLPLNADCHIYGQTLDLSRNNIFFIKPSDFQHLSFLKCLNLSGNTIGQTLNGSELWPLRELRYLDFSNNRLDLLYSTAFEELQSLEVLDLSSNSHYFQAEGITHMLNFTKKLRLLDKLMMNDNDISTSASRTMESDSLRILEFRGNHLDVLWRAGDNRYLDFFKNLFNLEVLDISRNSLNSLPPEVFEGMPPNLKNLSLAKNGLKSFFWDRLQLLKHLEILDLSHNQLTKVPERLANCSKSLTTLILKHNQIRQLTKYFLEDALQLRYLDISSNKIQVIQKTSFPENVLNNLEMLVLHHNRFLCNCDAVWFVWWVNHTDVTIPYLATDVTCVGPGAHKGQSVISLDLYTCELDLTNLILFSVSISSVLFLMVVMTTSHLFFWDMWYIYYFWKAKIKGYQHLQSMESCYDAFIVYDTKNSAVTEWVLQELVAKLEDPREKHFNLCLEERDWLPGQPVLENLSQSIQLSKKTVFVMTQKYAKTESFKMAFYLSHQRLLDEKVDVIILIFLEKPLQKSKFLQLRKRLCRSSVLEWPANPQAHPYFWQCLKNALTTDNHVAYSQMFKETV
Description: Inhibition TLR7-mediated NO production in mouse RAW264.7 cells at 300 nM.

The target of data set [4] is Toll-like receptor 2 (Mus musculus) (UniProt Q9QUN7). Nature of the data set: Inhibition TLR2-mediated NO production in mouse RAW264.7 cells at 300 nM.
Chain of Toll-like receptor 2 (Mus musculus) (Q9QUN7 whole entry): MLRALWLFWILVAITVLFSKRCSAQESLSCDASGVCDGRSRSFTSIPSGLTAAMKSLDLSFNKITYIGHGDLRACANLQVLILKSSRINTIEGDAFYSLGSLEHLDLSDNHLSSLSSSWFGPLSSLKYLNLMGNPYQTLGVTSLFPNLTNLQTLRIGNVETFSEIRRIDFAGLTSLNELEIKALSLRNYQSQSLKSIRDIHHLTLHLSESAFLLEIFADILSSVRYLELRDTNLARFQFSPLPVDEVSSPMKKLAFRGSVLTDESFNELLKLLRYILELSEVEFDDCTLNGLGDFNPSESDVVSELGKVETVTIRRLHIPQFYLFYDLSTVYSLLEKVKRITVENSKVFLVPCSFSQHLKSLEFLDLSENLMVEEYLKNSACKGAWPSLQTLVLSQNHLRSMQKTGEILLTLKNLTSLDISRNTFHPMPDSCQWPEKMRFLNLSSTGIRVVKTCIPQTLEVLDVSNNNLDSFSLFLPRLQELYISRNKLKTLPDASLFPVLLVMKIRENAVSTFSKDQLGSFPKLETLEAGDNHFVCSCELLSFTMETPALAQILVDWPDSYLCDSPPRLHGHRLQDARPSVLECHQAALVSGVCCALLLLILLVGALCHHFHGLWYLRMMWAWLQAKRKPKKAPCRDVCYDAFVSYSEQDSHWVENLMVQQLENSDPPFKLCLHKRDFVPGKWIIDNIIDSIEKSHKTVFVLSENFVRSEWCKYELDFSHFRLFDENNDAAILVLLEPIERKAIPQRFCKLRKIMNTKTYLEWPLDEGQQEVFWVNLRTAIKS
Data set [5] addresses T1, Toll-like receptor 4 (Mus musculus). Description: Inhibition TLR4-mediated NO production in mouse RAW264.7 cells at 300 nM.
Data set [6] concerns the target T3, Toll-like receptor 3 (Mus musculus) (UniProt Q99MB1).
T3 sequence (whole entry): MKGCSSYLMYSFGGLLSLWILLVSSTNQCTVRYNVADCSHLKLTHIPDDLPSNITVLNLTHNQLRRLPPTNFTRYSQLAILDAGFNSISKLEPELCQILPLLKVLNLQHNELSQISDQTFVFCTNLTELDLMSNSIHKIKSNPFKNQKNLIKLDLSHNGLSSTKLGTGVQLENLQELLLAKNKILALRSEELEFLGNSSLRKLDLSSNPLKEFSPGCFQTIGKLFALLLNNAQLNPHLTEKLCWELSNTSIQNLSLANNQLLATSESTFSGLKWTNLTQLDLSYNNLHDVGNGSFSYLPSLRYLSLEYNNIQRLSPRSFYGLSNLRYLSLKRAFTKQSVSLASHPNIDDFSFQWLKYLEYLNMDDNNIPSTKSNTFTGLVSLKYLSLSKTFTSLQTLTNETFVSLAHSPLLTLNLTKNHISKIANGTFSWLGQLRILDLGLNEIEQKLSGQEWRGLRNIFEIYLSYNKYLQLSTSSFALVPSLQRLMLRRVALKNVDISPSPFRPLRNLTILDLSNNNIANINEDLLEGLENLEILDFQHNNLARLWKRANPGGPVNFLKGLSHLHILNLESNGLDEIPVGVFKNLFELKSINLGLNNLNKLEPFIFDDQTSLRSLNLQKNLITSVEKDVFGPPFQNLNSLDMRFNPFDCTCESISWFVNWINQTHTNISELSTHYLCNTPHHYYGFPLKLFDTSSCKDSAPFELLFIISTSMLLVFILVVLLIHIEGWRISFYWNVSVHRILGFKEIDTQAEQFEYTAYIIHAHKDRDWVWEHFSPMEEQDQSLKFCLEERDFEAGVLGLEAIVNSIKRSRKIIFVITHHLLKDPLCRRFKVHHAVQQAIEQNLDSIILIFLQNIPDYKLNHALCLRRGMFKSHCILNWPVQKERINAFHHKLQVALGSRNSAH
Nature of the data set: Inhibition TLR3-mediated NO production in mouse RAW264.7 cells at 300 nM.

The target of data set [7] is T4, Toll-like receptor 1 (Mus musculus) (UniProt Q9EPQ1).
T4 sequence (whole entry): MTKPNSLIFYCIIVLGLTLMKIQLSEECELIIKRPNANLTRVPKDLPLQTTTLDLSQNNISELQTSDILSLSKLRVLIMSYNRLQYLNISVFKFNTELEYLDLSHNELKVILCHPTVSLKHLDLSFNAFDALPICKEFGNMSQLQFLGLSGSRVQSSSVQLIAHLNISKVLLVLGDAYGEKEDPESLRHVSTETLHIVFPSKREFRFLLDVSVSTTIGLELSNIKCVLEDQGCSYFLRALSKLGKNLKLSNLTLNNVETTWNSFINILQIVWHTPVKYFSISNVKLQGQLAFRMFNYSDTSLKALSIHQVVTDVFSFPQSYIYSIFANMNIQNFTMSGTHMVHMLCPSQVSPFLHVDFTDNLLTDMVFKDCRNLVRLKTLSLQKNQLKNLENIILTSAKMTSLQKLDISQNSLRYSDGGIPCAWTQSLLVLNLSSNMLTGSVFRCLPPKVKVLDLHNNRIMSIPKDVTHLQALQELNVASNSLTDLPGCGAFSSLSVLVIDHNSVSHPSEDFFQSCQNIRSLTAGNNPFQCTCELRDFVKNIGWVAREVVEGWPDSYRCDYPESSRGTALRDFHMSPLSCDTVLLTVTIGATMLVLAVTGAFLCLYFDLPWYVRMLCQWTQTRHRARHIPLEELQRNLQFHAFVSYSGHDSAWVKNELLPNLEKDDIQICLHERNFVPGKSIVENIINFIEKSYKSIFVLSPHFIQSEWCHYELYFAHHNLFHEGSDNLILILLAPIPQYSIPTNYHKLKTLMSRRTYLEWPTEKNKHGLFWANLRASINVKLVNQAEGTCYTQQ
Description: Inhibition TLR1-mediated NO production in mouse RAW264.7 cells at 300 nM.

The target in data set [8] is T5, Toll-like receptor 6 (Mus musculus) (UniProt Q9EPW9).
T5 sequence (whole entry): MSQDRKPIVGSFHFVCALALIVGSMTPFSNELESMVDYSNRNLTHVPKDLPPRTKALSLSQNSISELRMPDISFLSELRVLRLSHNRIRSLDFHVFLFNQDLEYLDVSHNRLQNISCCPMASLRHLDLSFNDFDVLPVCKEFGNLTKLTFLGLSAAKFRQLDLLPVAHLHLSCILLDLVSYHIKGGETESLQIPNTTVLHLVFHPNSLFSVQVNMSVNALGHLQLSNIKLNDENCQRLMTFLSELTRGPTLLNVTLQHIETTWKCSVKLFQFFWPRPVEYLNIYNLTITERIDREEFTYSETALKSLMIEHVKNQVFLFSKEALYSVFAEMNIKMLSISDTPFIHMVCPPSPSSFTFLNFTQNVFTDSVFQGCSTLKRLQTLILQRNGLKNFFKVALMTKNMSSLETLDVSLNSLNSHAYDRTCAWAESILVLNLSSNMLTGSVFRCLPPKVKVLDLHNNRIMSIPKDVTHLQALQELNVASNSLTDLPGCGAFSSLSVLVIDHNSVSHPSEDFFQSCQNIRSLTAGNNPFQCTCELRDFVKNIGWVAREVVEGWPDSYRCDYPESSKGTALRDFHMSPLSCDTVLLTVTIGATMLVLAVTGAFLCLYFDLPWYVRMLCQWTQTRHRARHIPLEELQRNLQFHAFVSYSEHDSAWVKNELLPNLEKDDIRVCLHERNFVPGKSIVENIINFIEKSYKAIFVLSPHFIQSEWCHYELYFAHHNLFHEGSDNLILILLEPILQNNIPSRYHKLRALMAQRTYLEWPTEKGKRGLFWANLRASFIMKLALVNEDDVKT
Nature of the data set: Inhibition TLR6-mediated NO production in mouse RAW264.7 cells at 300 nM.

Calls of active or inactive are those of the source. No cut-off for these calls is given here.

Chain of Toll-like receptor 4 (Homo sapiens) (O00206 whole entry): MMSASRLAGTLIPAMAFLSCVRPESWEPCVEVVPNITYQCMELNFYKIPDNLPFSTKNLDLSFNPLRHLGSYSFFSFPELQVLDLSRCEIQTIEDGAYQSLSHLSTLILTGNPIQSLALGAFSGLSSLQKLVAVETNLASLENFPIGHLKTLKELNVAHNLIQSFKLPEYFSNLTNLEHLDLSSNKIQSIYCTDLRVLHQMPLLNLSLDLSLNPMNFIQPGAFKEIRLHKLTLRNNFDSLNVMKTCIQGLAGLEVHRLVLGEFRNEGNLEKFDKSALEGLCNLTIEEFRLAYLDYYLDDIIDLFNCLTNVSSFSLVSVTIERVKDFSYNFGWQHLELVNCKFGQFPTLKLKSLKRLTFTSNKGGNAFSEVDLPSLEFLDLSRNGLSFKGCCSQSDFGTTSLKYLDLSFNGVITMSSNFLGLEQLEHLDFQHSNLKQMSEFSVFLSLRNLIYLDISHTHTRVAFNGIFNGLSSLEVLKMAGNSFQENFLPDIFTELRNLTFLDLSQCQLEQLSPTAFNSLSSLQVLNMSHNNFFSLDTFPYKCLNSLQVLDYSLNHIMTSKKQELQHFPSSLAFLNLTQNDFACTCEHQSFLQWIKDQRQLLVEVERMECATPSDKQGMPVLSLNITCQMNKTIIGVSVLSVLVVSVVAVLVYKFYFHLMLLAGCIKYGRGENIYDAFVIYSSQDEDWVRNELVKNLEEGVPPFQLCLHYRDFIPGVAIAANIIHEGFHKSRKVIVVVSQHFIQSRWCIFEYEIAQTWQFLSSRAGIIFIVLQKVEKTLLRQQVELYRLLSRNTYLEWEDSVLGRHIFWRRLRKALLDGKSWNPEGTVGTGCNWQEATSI

Regarding `CC(C)CC(=O)Nc1ccc(OC(=O)C23CC4CC(CC(C4)C2)C3)cc1`, the Activity result with RAW264.7 is “Non-toxic”. The outcome in [1] and in [2] was Active.
Regarding `CCOc1ccc(OCC(O)CN(C)Cc2c(C)nn(Cc3ccccc3Cl)c2C)cc1` (configuration not stated), the outcome in data set [3], in data set [4], in [6], in data set [7] and in [8] was inactive. Besides, the Activity result with RAW264.7 is “Non-toxic”. Moreover, the outcome in data set [5], in [1] and in data set [2] was Active.

The values above are taken from ChEMBL document CHEMBL1221358, “Application of a novel in silico high-throughput screen to identify selective inhibitors for protein-protein interactions” (Bioorg Med Chem Lett, 2010).
